Activity calls are given as the source filed them. The rule behind the calls is not given here.

We go through 1 compound from ChEMBL document CHEMBL1138474, “Modulation of the transient receptor potential vanilloid channel TRPV4 by 4alpha-phorbol esters: a structure-activity study” (J Med Chem, 2009).

The target in experiment [1] is Transient receptor potential cation channel subfamily V member 1 (Homo sapiens) (UniProt Q8NER1). Description: Activation of TRPV1 expressed in HEK293 cells assessed as increase in intracellular calcium concentration. The class given is cell-based. In a few lines: (§1)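 HEK293 cells grown in DMEM with 10% human serum at 37 °C/10% CO2 and transfected with the TRPV channel. Cells were loaded with 4 µM Fura-2 AM for 30 min at 37 °C and perfused with Krebs buffer (1.5 mM CaCl2, pH 7.4). Read-out is single-cell 340/380 nm fura-2 ratio imaging against nontransfected cells.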
Background: Calcium flux is commonly read through the fluorescence of an indicator in the cells.

Experiment [2] has as its system Transient receptor potential cation channel subfamily V member 4 (Mus musculus), Q9EPK8 [W586A]. Description: Agonist activity at mouse TRPV4 W586A mutant expressed in HEK293 cells assessed as increase in intracellular calcium measured by fura-2 fluorescence ratio. The class given is functional, cell-based. In a few lines: (§2)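 HEK293 cells transiently transfected with W586A or Y556A mouse TRPV4 mutants alongside wild type. Dose-response by single-cell fura-2 Ca2+ imaging, read as ΔFura-2 ratio. More than 15 cells per point from three independent transfections. Hill fit used, significance set at p < 0.05.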

The target in experiment [3] is Transient receptor potential cation channel subfamily V member 4 (Mus musculus, UniProt Q9EPK8, W586A). Briefly: Activation of mouse TRPV4 W586A mutant expressed in HEK293 cells assessed as increase in intracellular calcium concentration. The experiment is classed as cell-based. In outline:
(§3)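 mTRPV4 (wild type or the Y556A, S557A or W586A TM3-4 mutant) in pCAGGS/Ires-GFP was transiently transfected into HEK293 cells and incubated overnight. GFP-positive cells on poly-L-lysine coverslips were loaded with 4 µM Fura-2 AM for 30 min at 37 °C and perfused with Krebs solution (1.5 mM CaCl2, pH 7.4). The 340/380 nm ratio (510 nm emission) gave ∆Fura-2 ratio. EC50 came from a Hill fit, >15 cells, three transfections.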

Experiment [4] addresses Transient receptor potential cation channel subfamily V member 4 (Mus musculus, UniProt Q9EPK8, Y556A). Description: Activation of mouse TRPV4 Y556A mutant expressed in HEK293 cells assessed as increase in intracellular calcium concentration. The experiment is classed as cell-based. In outline: as §3
The test system of experiment [5] is Transient receptor potential cation channel subfamily V member 4 (Mus musculus), Q9EPK8 [Y556A]. Briefly: Agonist activity at mouse TRPV4 Y556A mutant expressed in HEK293 cells assessed as increase in intracellular calcium measured by fura-2 fluorescence ratio. The class given is functional, cell-based. In outline:
as §2

Experiment [6] deals with Transient receptor potential cation channel subfamily V member 4 (Mus musculus) (UniProt Q9EPK8). Briefly: Activation of mouse wild type TRPV4 expressed in HEK293 cells assessed as increase in intracellular calcium concentration at 500 nM in presence of TRP antagonist ruthenium red.
Experiment [7] deals with T1, Transient receptor potential cation channel subfamily V member 3 (Homo sapiens) (UniProt Q8NET8).
T1 sequence (whole entry): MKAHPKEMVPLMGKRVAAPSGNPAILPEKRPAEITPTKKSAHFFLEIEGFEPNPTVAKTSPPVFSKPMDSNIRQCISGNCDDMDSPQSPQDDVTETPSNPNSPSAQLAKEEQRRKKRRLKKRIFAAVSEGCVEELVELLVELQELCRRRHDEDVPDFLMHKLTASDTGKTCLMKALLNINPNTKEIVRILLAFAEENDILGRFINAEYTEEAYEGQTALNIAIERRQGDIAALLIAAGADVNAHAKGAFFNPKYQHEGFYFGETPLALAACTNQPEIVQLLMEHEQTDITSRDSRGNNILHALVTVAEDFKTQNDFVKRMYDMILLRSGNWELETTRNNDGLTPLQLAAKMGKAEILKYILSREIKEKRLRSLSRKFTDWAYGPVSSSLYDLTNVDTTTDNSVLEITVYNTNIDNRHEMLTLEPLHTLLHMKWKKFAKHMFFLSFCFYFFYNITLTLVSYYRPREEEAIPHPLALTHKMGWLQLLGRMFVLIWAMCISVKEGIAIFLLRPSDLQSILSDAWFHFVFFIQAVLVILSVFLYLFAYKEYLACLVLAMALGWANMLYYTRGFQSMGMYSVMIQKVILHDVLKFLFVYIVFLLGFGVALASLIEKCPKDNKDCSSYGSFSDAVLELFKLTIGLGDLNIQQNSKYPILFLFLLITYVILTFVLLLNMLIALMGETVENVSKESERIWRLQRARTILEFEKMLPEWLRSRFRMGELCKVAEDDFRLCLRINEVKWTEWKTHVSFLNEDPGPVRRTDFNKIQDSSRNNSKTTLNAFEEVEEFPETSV
Briefly: Activation of TRPV3 expressed in HEK293 cells assessed as increase in intracellular calcium concentration. The class given is cell-based. In outline:
as §1

The target of experiment [8] is Transient receptor potential cation channel subfamily V member 4 (Mus musculus) (UniProt Q9EPK8). Description: Activation of mouse wild type TRPV4 expressed in HEK293 cells assessed as outward-inward rectifying current density at 500 nM at a holding potential of 100 mV by whole cell patch-clamp assay in absence of calcium. The experiment is classed as cell-based. In outline: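 Whole-cell patch clamp was run on mTRPV4-transfected HEK293 cells using ramps from -100 to +100 mV. CaCl2 was omitted from both solutions. Bath (mM): 150 NaCl, 6 CsCl, 1 MgCl2, 10 glucose, 10 HEPES, pH 7.4. Pipette (mM): 20 CsCl, 100 aspartate, 1 MgCl2, 10 HEPES, 4 Na-ATP, 10 BAPTA, pH 7.4. Agonist was added to the bath. Five cells, >2 transfections.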

Experiment [9] shares this target. Briefly: Agonist activity at mouse wild type TRPV4 expressed in HEK293 cells assessed as increase in intracellular calcium measured by fura-2 fluorescence ratio. The class given is functional, cell-based. In outline: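 Mouse TRPV4 (pCAGGS/Ires-GFP) transiently transfected into HEK293 cells, incubated overnight, then seeded on poly-L-lysine coverslips. GFP-positive cells loaded with 4 µM Fura-2 AM for 30 min at 37 °C and perfused with Krebs (pH 7.4). ΔFura-2 ratio taken as (Rt−R0)/R0 at the maximal response. EC50 from a Hill fit over >15 cells from three transfections, mean ± SEM.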

Experiment [10] concerns the target Transient receptor potential cation channel subfamily V member 4 (Mus musculus, UniProt Q9EPK8). Description: Activation of mouse wild type TRPV4 expressed in HEK293 cells assessed as increase in intracellular calcium concentration. The experiment is classed as cell-based. In outline: as §3
A further experiment has as its system HEK293. Description: Effect on intracellular calcium level in non transfected HEK293 cells at >10 uM. The class given is functional, cell-based. As to conditions: Homo sapiens. In outline: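 GFP-negative (untransfected) HEK293 cells from the same coverslips were imaged by fura-2 ratio. Compound was applied at concentrations above 10 µM.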
Experiment [11] has as its target Transient receptor potential cation channel subfamily V member 4 (Mus musculus) (UniProt Q9EPK8). Description: Activation of mouse wild type TRPV4 expressed in HEK293 cells assessed as increase in intracellular calcium concentration at 0.1 uM. The experiment is classed as cell-based.
In experiment [12] the target is Transient receptor potential cation channel subfamily V member 4 (Mus musculus, UniProt Q9EPK8, S557A). Briefly: Activation of mouse TRPV4 S557A mutant expressed in HEK293 cells assessed as increase in intracellular calcium concentration. The class given is cell-based. In a few lines:
as §3

Sequence of Transient receptor potential cation channel subfamily V member 4 (Mus musculus) (Q9EPK8 whole entry): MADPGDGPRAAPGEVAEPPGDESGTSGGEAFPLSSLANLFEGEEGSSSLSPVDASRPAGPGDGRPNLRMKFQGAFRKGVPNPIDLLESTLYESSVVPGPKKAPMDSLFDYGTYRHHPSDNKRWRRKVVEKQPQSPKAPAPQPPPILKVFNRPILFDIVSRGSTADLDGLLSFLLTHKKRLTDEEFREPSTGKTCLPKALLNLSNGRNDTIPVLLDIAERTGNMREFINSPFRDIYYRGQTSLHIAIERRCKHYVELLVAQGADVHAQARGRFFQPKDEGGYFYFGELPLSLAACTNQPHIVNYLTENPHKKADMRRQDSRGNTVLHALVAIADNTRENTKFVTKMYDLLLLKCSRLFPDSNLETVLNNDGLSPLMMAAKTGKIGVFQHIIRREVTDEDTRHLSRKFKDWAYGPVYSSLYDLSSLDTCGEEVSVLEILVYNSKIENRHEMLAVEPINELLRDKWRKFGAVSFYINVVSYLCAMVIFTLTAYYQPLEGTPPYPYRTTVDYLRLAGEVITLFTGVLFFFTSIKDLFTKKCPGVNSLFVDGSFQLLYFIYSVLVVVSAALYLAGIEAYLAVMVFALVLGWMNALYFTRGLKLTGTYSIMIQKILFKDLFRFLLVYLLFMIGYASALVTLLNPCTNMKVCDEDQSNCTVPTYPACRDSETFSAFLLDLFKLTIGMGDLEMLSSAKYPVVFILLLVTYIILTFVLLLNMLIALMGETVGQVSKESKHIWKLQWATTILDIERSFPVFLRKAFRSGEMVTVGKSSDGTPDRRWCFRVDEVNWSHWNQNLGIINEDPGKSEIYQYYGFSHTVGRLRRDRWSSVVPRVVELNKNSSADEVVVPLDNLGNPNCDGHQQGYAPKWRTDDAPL
Sequence of Transient receptor potential cation channel subfamily V member 4 (Mus musculus, UniProt Q9EPK8, Y556A) (Q9EPK8 whole entry Y556A): as the sequence (Q9EPK8 whole entry) above, with Y556A counted along it
Sequence of Transient receptor potential cation channel subfamily V member 4 (Mus musculus), Q9EPK8 [Y556A] (Q9EPK8 whole entry Y556A): as the sequence (Q9EPK8 whole entry) above, with Y556A counted along it
Sequence of Transient receptor potential cation channel subfamily V member 4 (Mus musculus, UniProt Q9EPK8, W586A) (Q9EPK8 whole entry W586A, the tested form may be a part): as the sequence (Q9EPK8 whole entry) above, with W586A counted along it
Sequence of Transient receptor potential cation channel subfamily V member 4 (Mus musculus), Q9EPK8 [W586A] (Q9EPK8 whole entry W586A): as the sequence (Q9EPK8 whole entry) above, with W586A counted along it
Sequence of Transient receptor potential cation channel subfamily V member 1 (Homo sapiens) (Q8NER1 whole entry, the tested form may be a part): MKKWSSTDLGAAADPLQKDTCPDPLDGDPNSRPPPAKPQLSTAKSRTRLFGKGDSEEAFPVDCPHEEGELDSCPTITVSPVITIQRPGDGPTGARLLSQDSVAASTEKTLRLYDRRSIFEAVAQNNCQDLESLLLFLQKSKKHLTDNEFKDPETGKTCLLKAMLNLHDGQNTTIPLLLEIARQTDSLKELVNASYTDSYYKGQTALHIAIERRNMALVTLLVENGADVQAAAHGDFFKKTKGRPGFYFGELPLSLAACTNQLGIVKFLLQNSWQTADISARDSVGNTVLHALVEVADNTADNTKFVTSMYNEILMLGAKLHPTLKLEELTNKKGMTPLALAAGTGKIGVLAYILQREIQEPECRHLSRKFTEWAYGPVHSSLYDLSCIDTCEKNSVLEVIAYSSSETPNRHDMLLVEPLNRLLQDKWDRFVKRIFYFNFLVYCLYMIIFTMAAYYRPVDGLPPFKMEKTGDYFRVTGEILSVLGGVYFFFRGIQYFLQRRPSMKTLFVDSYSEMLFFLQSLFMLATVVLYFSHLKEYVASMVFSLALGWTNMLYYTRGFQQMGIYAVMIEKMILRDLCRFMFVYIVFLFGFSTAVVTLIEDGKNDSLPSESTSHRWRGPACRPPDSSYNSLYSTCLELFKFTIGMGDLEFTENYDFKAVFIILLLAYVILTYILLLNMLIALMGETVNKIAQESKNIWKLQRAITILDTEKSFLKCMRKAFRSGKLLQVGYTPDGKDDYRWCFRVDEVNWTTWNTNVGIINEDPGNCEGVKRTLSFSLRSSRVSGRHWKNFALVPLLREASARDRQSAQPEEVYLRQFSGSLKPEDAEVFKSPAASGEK
Sequence of Transient receptor potential cation channel subfamily V member 4 (Mus musculus, UniProt Q9EPK8) (Q9EPK8 whole entry): as the sequence (Q9EPK8 whole entry) above
Sequence of Transient receptor potential cation channel subfamily V member 4 (Mus musculus, UniProt Q9EPK8, S557A) (Q9EPK8 whole entry S557A): as the sequence (Q9EPK8 whole entry) above, with S557A counted along it

Regarding `CCCCCCCCCC(=O)O[C@@H]1[C@@H](C)[C@]2(O)[C@@H]3C4C([C@H]2[C@@H]2C(C)(C)[C@]12OC(=O)CCCCCCCCC)C1(CO)C[C@H]3C(=O)C41C` (stereo partly drawn), the outcome in experiment [1], in experiment [6] and in [7] was inactive. Moreover, the outcome (in [2]; in [5]; in [9]; in the experiment with HEK293; in experiment [11]) was Active. Moreover, the EC50 (commonly the midpoint of the concentration-response curve) amounted to 3.64 µM in experiment [3], 9.36 µM in experiment [4], 0.175 µM in experiment [10] and 0.24 µM in experiment [12]. Also, in experiment [8], the Activity worked out at 635.
